pEC50: −log10 of the molar value.
Experiments:
Plasmodium falciparum [1] = test: Antimalarial activity against Plasmodium falciparum W2; format: functional, organism-based
Plasmodium falciparum [2] = test: Antimalarial activity against Plasmodium falciparum TM90-C2B; format: functional, organism-based
Plasmodium berghei [3] = test: Antimalarial activity against Plasmodium berghei; format: functional, organism-based
In short: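 In vitro liver-stage (exoerythrocytic) assay against P. berghei; the value is the EC50 (nM).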

J774 = test: Cytotoxicity against mouse J774 cells; format: cell-based
Plasmodium falciparum [4] = test: Resistance index, ratio of EC50 for Plasmodium falciparum TM90-C2B to EC50 for Plasmodium falciparum W2; format: functional
[5] = Liver blood index, ratio of EC50 for Plasmodium falciparum W2 to EC50 for Plasmodium berghei; format: functional
In short: (§1)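 Liver-stage EC50 measured in vitro against P. berghei. Liver blood index is the blood-stage EC50 divided by the P. berghei EC50, using either W2 or TM90-C2B as the blood-stage strain.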

[6] = Liver blood index, ratio of EC50 for Plasmodium falciparum TM90-C2B to EC50 for Plasmodium berghei; format: functional; in short: as §1
Plasmodium berghei [7] = test: Antimalarial activity against Plasmodium berghei infected in mouse assessed as inhibition of parasitemia at 50 mg/kg, po administered as single dose measured on day 3 post drug exposure relative to untreated control; format: functional; conditions: 72 h
In short: (§2)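 Two infected mice per compound were each given a single oral dose of 50 mg/kg, suspended in PEG400, on day 1 post-exposure. Parasitemia was assessed on days 3 and 6 post-exposure.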

Plasmodium berghei [8] = test: Antimalarial activity against Plasmodium berghei infected in mouse assessed as inhibition of parasitemia at 50 mg/kg, po administered as single dose measured on day 6 post drug exposure relative to untreated control; format: functional; conditions: 144 h; in short: as §2

Structure (SMILES) | pEC50 (Plasmodium falciparum [1]) | pEC50 (Plasmodium falciparum [2]) | pEC50 (Plasmodium berghei [3]) | pEC50 (J774) | Ratio EC50 (Plasmodium falciparum [4]) | Ratio EC50 [5] | Ratio EC50 [6] | inhibition in vivo at 50 mg/kg (Plasmodium berghei [7]) [%] | inhibition in vivo at 50 mg/kg (Plasmodium berghei [8]) [%]
COC(=O)c1c[nH]c2ccc(OCCCc3ccccc3)cc2c1=O | 7.84 | 5.44 | 7.95 | 4.77 | 255 | 1.3 | 331 | 76.9 | < 1
COC(=O)c1c[nH]c2cc(Oc3ccccc3)ccc2c1=O | 7.78 | 5.71 | 6.96 | 5.04 | 117 | 0.15 | 17.7 | 40 | 29.8
CCCCc1cc2c(=O)c(CC)c[nH]c2cc1OCCOc1ccccc1 | 9.36 | 8.72 | 8.58 | 6.44 | 4.36 | 0.166 | 0.725 | 69.2 | 17.7
COC(=O)c1c[nH]c2ccc(OCc3ccccc3)cc2c1=O | 7.94 | 5.96 | 6.90 | 5.12 | – | 0.091 | 8.66 | – | < 1
CCCCc1cc2c(=O)c(C(=O)N(C)C)c[nH]c2cc1OCCOc1ccccc1 | 7.25 | < 5.21 | 6.91 | 4.82 | >108 | 0.46 | > 27.7 | – | –
CCCCc1ccc2[nH]cc(C(=O)OC)c(=O)c2c1 | 8.80 | 6.65 | 9.09 | < 4.70 | 141 | 1.93 | 271 | – | –
CCCCc1cc2c(=O)c(C(=O)O)c[nH]c2cc1OCCOc1ccccc1 | 7.19 | 5.95 | 9.57 | < 4.70 | 17.3 | 240 | 4160 | – | –
CCCCc1cc2c(=O)c(I)c[nH]c2cc1OCCOc1ccccc1 | 8.91 | 8.22 | 8.59 | < 5.00 | 4.91 | 0.482 | 2.37 | – | –
CCCCc1cc2c(=O)c(C(=O)OCC)c[nH]c2cc1OCCOc1ccccc1 | 9.84 | 7.00 | 11.15 | < 4.70 | 699 | 19.6 | 14300 | – | –
CCCCc1cc2c(=O)c(Br)c[nH]c2cc1OCCOc1ccccc1 | 8.33 | 7.31 | 7.73 | 5.09 | 10.5 | 0.248 | 2.6 | – | –
CCc1cc2c(=O)c(C(=O)OC)c[nH]c2cc1OCCOc1ccccc1 | 9.34 | 7.19 | 9.13 | < 4.70 | 142 | 0.626 | 88.6 | – | –
COC(=O)c1c[nH]c2cc(OCCOc3ccccc3)c(Cl)cc2c1=O | 8.00 | 6.21 | 10.20 | < 4.70 | 62.1 | 158 | 9790 | < 1 | < 1
CCCCc1cc2c(=O)c(I)c(C)[nH]c2cc1OCCOc1ccccc1 | 9.06 | 8.23 | – | – | 6.77 | – | – | 53.9 | 19.6
COC(=O)c1c[nH]c2ccc(Cl)cc2c1=O | 6.21 | 4.09 | 7.33 | < 4.70 | 134 | 13.2 | 1760 | – | –
COC(=O)c1c[nH]c2cc(OCCOc3ccccc3)c(C)cc2c1=O | 8.70 | 6.30 | 6.82 | < 4.70 | 248 | 0.013 | 3.28 | – | –
CCCCc1cc2c(=O)c(Cl)c(C)[nH]c2cc1OCCOc1ccccc1 | 8.16 | 7.17 | 7.95 | < 5.00 | 9.79 | 0.616 | 6.03 | – | –
COC(=O)c1c[nH]c2cc(OCCOc3ccccc3)c(OC)cc2c1=O | 8.16 | 7.95 | 7.76 | < 4.70 | 1.6 | 0.396 | 0.634 | – | –
COC(=O)c1c[nH]c2ccccc2c1=O | 6.70 | 5.18 | 8.44 | < 4.70 | 33 | 54.8 | 1810 | – | –
COC(=O)c1c[nH]c2cc(OCCCc3ccccc3)ccc2c1=O | 9.15 | < 6.11 | 8.28 | 5.83 | >1100 | 0.14 | – | 69.2 | 47.1
COC(=O)c1c[nH]c2cc(OCCOc3ccccc3)c(Br)cc2c1=O | 8.35 | 6.07 | 9.47 | < 4.70 | 189.5 | 13.3 | 2520 | – | –
COC(=O)c1c[nH]c2cc(OCCOc3ccccc3)ccc2c1=O | 8.55 | 7.13 | 9.54 | < 4.70 | 26.3 | 9.79 | 257 | – | –
CCCCc1cc2c(=O)c(C(=O)NC)c[nH]c2cc1OCCOc1ccccc1 | 7.88 | 5.40 | 8.54 | < 4.70 | 299 | 4.63 | 1390 | – | –
CCCCc1cc2c(=O)cc[nH]c2cc1OCCOc1ccccc1 | 6.48 | 6.37 | 8.24 | < 4.70 | 1.31 | 56.4 | 73.9 | – | –
COC(=O)c1c[nH]c2ccc(OC)cc2c1=O | 6.32 | < 4.97 | 7.10 | 5.21 | >22.2 | 6.05 | – | – | –
COC(=O)c1c[nH]c2cc(OCCc3ccccc3)ccc2c1=O | 6.86 | 5.11 | – | 4.76 | 55.7 | – | – | 60 | < 1
CCCCc1cc2c(=O)c(C#N)c[nH]c2cc1OCCOc1ccccc1 | 7.01 | 5.50 | 8.22 | < 4.70 | 32.6 | 15.7 | 521 | – | –

Reference: ChEMBL document CHEMBL4425110, “ICI 56,780 Optimization: Structure-Activity Relationship Studies of 7-(2-Phenoxyethoxy)-4(1H)-quinolones with Antimalarial Activity” (J Med Chem, 2016)
